Key:
[1] = system: Staphylococcus aureus; assay: Antimicrobial activity against heterogenous vancomycin-intermediate-, methicillin-resistant Staphylococcus aureus 618 assessed as time required to induce sub-MIC effect at 0.4 times MIC […] by plate counting method; format: functional
Outline: (§1)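 SME, viable plate count method: no prior drug exposure. About 5 × 10^6 CFU/ml in Mueller-Hinton broth at 35°C received 0.2, 0.3 or 0.4× MIC, alongside a drug-free tube. Counts were taken at the start, then every 2 h until McFarland no. 1 turbidity, as log10 CFU/ml against time. Two separate experiments, each with a new inoculum.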

[2] = system: Staphylococcus aureus; assay: Antimicrobial activity against vancomycin-intermediate-, methicillin-resistant Staphylococcus aureus 555 assessed as time required to induce sub-MIC effect at 0.4 times MIC […] by plate counting method; format: functional; outline: as §1
[3] = system: Streptococcus agalactiae; assay: Antimicrobial activity against Streptococcus agalactiae HMC 5 assessed as time required to induce sub-MIC effect at 0.4 times MIC exposed for 2 hrs by plate counting method; format: functional
Outline: (§2)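 Unexposed Mueller-Hinton broth cultures (about 5 × 10^6 CFU/ml, 35°C) were handled as in the PA-SME set but without the 10× MIC pre-exposure. They were diluted 1:1,000, then given telavancin at final 0.2, 0.3 or 0.4× MIC, with a drug-free control. Viable counts were taken every 2 h until McFarland no. 1 turbidity. Effect duration comes from log10 CFU/ml-time plots; two separate experiments with new inocula.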

[4] = system: Staphylococcus aureus; assay: Antimicrobial activity against heterogenous vancomycin-intermediate-, methicillin-resistant Staphylococcus aureus 873 assessed as time required to induce post antibiotic sub-MIC effect at 0.4 times MIC […] by plate counting method; format: functional
Outline: (§3)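 PAE was first induced with 10× MIC for 1 h at 35°C (inoculum about 5 × 10^6 CFU/ml, Mueller-Hinton broth) and ended by 1:1,000 dilution. Cultures were then split and given 0.2, 0.3 or 0.4× MIC, with one tube left without drug. Viable counts were taken before exposure, after dilution, then every 2 h until McFarland no. 1 turbidity. Two separate experiments, each with a new inoculum.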

[5] = system: Staphylococcus aureus; assay: Antimicrobial activity against vancomycin-susceptible-, methicillin-resistant Staphylococcus aureus ATCC 33591 assessed as post-antibiotic effect at 10 times MIC pre-exposed to Telavancin for 1 hr by plate counting method; format: functional
Outline: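 Direct colony suspensions (~5 × 10^6 CFU/ml) were exposed to 10× MIC for 1 h at 35°C with shaking in Mueller-Hinton broth, then diluted 1:1,000 to remove drug. Viable plate counts were taken before exposure, at 0 h, then every 2 h until turbidity reached McFarland 1. PAE = T − C, the time for counts to rise 1 log10 versus the unexposed control. Two separate experiments were run.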

[6] = system: Staphylococcus aureus; assay: Antimicrobial activity against vancomycin-intermediate-, methicillin-resistant Staphylococcus aureus 770 assessed as post-antibiotic effect at 10 times MIC pre-exposed to Telavancin for 1 hr by plate counting method; format: functional
Outline: (§4)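 Viable plate count method in Mueller-Hinton broth. Direct colony suspension inoculum of about 5 × 10^6 CFU/ml was exposed to 10× MIC for 1 h at 35°C in a shaking water bath, then diluted 1:1,000 to remove drug. Counts were taken before exposure, at 0 h, then every 2 h until McFarland no. 1 turbidity. PAE = T − C, the time to a 1 log10 rise versus an unexposed growth control.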

[7] = system: Staphylococcus aureus; assay: Antimicrobial activity against vancomycin-intermediate-, methicillin-resistant Staphylococcus aureus 1984 assessed as post-antibiotic effect at 10 times MIC pre-exposed to Telavancin for 1 hr by plate counting method; format: functional; outline: as §4
[8] = system: Enterococcus faecalis; assay: Antimicrobial activity against Enterococcus faecalis ATCC 29212 assessed as post-antibiotic effect at 10 times MIC pre-exposed to Telavancin for 1 hr by plate counting method; format: functional
Outline: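 Organisms were suspended in Mueller-Hinton broth from overnight blood agar colonies at about 5 × 10^6 CFU/ml. Cultures were exposed to telavancin at 10× MIC for 1 h at 35°C in a shaking water bath, then diluted 1:1,000 to remove the drug, with an untreated growth control. Viable counts were taken before exposure, at 0 h, then every 2 h until McFarland no. 1 turbidity. PAE = T − C, the time to a 1 log10 rise. Two experiments.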

[9] = system: Staphylococcus aureus; assay: Antimicrobial activity against vancomycin-susceptible-, methicillin-resistant Staphylococcus aureus 1307 assessed as time required to induce sub-MIC effect at 0.2 times MIC exposed for 2 hrs by plate counting method; format: functional
Outline: (§5)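 Sub-MIC effect: cultures not preexposed to drug were diluted and handled as in the PA-SME procedure in Mueller-Hinton broth with final 0.2, 0.3 or 0.4× MIC, plus a drug-free control. Viable plate counts were taken every 2 h until McFarland 1 turbidity. Duration was derived from growth curves. Two experiments were run, each with a new inoculum.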

[10] = system: Staphylococcus aureus; assay: Antimicrobial activity against vancomycin-intermediate-, methicillin-resistant Staphylococcus aureus 770 assessed as time required to induce sub-MIC effect at 0.2 times MIC […] by plate counting method; format: functional; outline: as §1
[11] = system: Staphylococcus aureus; assay: Antimicrobial activity against vancomycin-intermediate-, methicillin-resistant Staphylococcus aureus 1287 assessed as time required to induce sub-MIC effect at 0.2 times MIC […] by plate counting method; format: functional; outline: as §1
[12] = system: Enterococcus faecalis; assay: Antimicrobial activity against Enterococcus faecalis HMC 571 assessed as time required to induce post antibiotic sub-MIC effect at 0.2 times MIC pre-exposed to Telavancin […] by plate counting method; format: functional
Outline: (§6)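 Mueller-Hinton broth cultures of about 5 × 10^6 CFU/ml were pre-exposed to telavancin at 10× MIC for 1 h at 35°C, then diluted 1:1,000. Telavancin was re-added to final 0.2, 0.3 or 0.4× MIC, alongside a drug-free tube. Viable counts were taken before exposure, after dilution, then every 2 h until McFarland no. 1 turbidity. Duration comes from log10 CFU/ml-versus-time plots; two separate experiments with fresh inocula.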

[13] = system: Enterococcus faecalis; assay: Antimicrobial activity against Enterococcus faecalis HMC 571 assessed as time required to induce sub-MIC effect at 0.3 times MIC exposed for 2 hrs by plate counting method; format: functional; outline: as §2
[14] = system: Staphylococcus aureus; assay: Antimicrobial activity against vancomycin-intermediate-, methicillin-resistant Staphylococcus aureus 1287 assessed as time required to induce post antibiotic sub-MIC effect at 0.3 times MIC […] by plate counting method; format: functional; outline: as §3
[15] = system: Staphylococcus aureus; assay: Antimicrobial activity against vancomycin-intermediate-, methicillin-resistant Staphylococcus aureus 1984 assessed as time required to induce post antibiotic sub-MIC effect at 0.3 times MIC […] by plate counting method; format: functional; outline: as §3
[16] = system: Enterococcus faecium; assay: Antimicrobial activity against Enterococcus faecium HMC 588 assessed as time required to induce post antibiotic sub-MIC effect at 0.3 times MIC […] by plate counting method; format: functional; outline: as §6
[17] = system: Staphylococcus aureus; assay: Antimicrobial activity against vancomycin-susceptible-, methicillin-resistant Staphylococcus aureus 1130 assessed as time required to induce sub-MIC effect at 0.4 times MIC exposed for 2 hrs by plate counting method; format: functional; outline: as §5
[18] = system: Staphylococcus aureus; assay: Antimicrobial activity against vancomycin-susceptible-, methicillin-resistant Staphylococcus aureus 1306 assessed as time required to induce sub-MIC effect at 0.4 times MIC exposed for 2 hrs by plate counting method; format: functional; outline: as §5
[19] = system: Staphylococcus aureus; assay: Antimicrobial activity against vancomycin-intermediate-, methicillin-resistant Staphylococcus aureus 1287 assessed as time required to induce post antibiotic sub-MIC effect at 0.2 times MIC pre-exposed to Telavancin for 1 hr by plate counting method

CCCCCCCCCCNCCN[C@@]1(C)C[C@H](O[C@H]2[C@H](Oc3c4cc5cc3Oc3ccc(cc3Cl)[C@@H](O)[C@@H](NC(=O)[C@@H](CC(C)C)NC)C(=O)N[C@@H](CC(N)=O)C(=O)N[C@H]5C(=O)N[C@H]3C(=O)N[C@H](C(=O)N[C@H](C(=O)O)c5cc(O)c(CNCP(=O)(O)O)c(O)c5-c5cc3ccc5O)[C@H](O)c3ccc(c(Cl)c3)O4)O[C@H](CO)[C@@H](O)[C@@H]2O)O[C@@H](C)[C@H]1O [TELAVANCIN]
PAE [1]: 2.3 h
PAE [2]: 4.3 h
PAE [3]: > 10.7 h
PAE [4]: 6.7 h
PAE [5]: 1.5 h
PAE [6]: 1.6 h
PAE [7]: 0.9 h
PAE [8]: 0.3 h
PAE [9]: 1 h
PAE [10]: 0.7 h
PAE [11]: 0 h
PAE [12]: 3.9 h
PAE [13]: 2.6 h
PAE [14]: 8.6 h
PAE [15]: > 10 h
PAE [16]: 8.9 h
PAE [17]: 6.5 h
PAE [18]: 6 h
PAE [19]: 5.1 h

Source: ChEMBL document CHEMBL1629663, “Postantibiotic effects of telavancin against 16 gram-positive organisms” (Antimicrob Agents Chemother, 2009)
